Measurements: PMC8085964 (Pharmacology Research & Perspectives, 2021)
“Also recorded” adds a separate entry of the source. Each block holds one compound with its values, some of them ahead of it.

Legend:
[1] = Effect of efavirenz on R‐ and S‐PZQ pharmacokinetics; type: in vivo, healthy male participants (human); settings: for AUCt0‐tlast, Geo Mean / C max, Geo Mean / Clearance/F, Geo Mean / Elimination rate constant, Geo Mean / Half‐Life, Geo Mean / T max, Geo Mean / V d/F, Geo Mean / AUCinf, Geo Mean: plasma
[2] = Clinical safety assessments; type: in vivo, healthy male participants (human); settings: for tolerability: healthy participants, result in words
How it was run: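 Healthy young males (18–40 y, BMI 18–35) got a single oral test compound dose of 40 mg/kg by weight, then a 400 mg/day antiretroviral for 13 days under daily directly observed treatment. They stayed inpatient ≥24 h before and after dosing (days 1–3, 15–17). Vital signs were checked and adverse events or symptoms monitored. Examination, biochemistry, haematology, urinalysis and ECG were done at screening.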

[3] = should be maintained for at least 4 h for efficacy; cited from earlier work
[4] = patients pre‐exposed to rifampicin; cited from earlier work
[5] = Effect of ritonavir on R‐ and S‐PZQ pharmacokinetics; type: in vivo, healthy male participants (human); settings: for AUCt0‐tlast, Geo Mean / C max, Geo Mean / Elimination rate constant, Geo Mean / Half‐Life, Geo Mean / T max, Geo Mean / V d/F, Geo Mean / AUCinf, Geo Mean / Clearance/F, Geo Mean: plasma; for effect of ritonavir on pharmacokinetics: result in words
[6] = PZQ + Efavirenz (treatment): 40 mg/kg racemic PZQ after 400 mg efavirenz/day
[7] = PZQ alone (reference), single oral 40 mg/kg racemic PZQ, efavirenz arm
[8] = PZQ + Ritonavir (treatment): 40 mg/kg racemic PZQ after 100 mg ritonavir/day for 14 days
[9] = PZQ + Ritonavir (treatment): 40 mg/kg racemic PZQ after 100 mg ritonavir/day for 14 days, 40 mg/kg
[10] = PZQ alone (reference), single oral 40 mg/kg racemic PZQ, ritonavir arm
[11] = PZQ alone (reference), single oral 40 mg/kg racemic PZQ, ritonavir arm, 40 mg/kg

SMILES: O=C(C1CCCCC1)N1CC(=O)N2CCc3ccccc3C2C1 (stereo not shown) [PZQ, praziquantel]
attainment of the MEC (1 µg/mL for at least 4 h) ([1]; PZQ with efavirenz, result in words): all participants failed to attain the MEC for more than the minimum 4 h
tolerability [2]: generally well tolerated
minimum effective concentration (MEC) [3]: 1 µg/mL
participants without detectable levels [4]: 7 out of 10

SMILES: CC(C)c1nc(CN(C)C(=O)N[C@H](C(=O)N[C@@H](Cc2ccccc2)C[C@H](O)[C@H](Cc2ccccc2)NC(=O)OCc2cncs2)C(C)C)cs1 [ritonavir]
tolerability [2]: generally well tolerated

SMILES: O=C1Nc2ccc(Cl)cc2[C@@](C#CC2CC2)(C(F)(F)F)O1 [efavirenz]
participants with mild dizziness ([2]; efavirenz group, symptoms disappearing by day 5): 33%

AUCt0‐tlast, Geo Mean [1, 6]: 248.02 ng·h/mL
C max, Geo Mean [1, 6]: 104.32 ng/mL
Clearance/F, Geo Mean [1, 6]: 8449.32 L/h
Elimination rate constant, Geo Mean [1, 6]: 0.25 h⁻¹
Half‐Life, Geo Mean [1, 6]: 2.76 h
T max, Geo Mean [1, 6]: 1.64 h
V d/F, Geo Mean [1, 6]: 33637.78 L
AUCinf, Geo Mean ([1]; PZQ + Efavirenz (treatment): 40 mg/kg racemic PZQ after 400 mg efavirenz/day, 40 mg/kg): 281.43 ng·h/mL
AUCinf, Difference observed ([1]; PZQ + efavirenz vs PZQ alone): −74.36%
AUCinf, Treatment/reference GMR ([1]; PZQ + efavirenz vs PZQ alone): 23.20%
AUCt0‐tlast, Difference observed ([1]; PZQ + efavirenz vs PZQ alone): −76.90%
AUCt0‐tlast, Treatment/reference GMR ([1]; PZQ + efavirenz vs PZQ alone): 21.75%
C max, Difference observed ([1]; PZQ + efavirenz vs PZQ alone): −82.52%
C max, Treatment/reference GMR ([1]; PZQ + efavirenz vs PZQ alone): 21.21%
Clearance/F, Difference observed ([1]; PZQ + efavirenz vs PZQ alone): 546.74%
Elimination rate constant, Difference observed ([1]; PZQ + efavirenz vs PZQ alone): 3.45%
Half‐Life, Difference observed ([1]; PZQ + efavirenz vs PZQ alone): 17.63%
T max, Difference observed ([1]; PZQ + efavirenz vs PZQ alone): −18.22%
V d/F, Difference observed ([1]; PZQ + efavirenz vs PZQ alone): 280.92%
reduction in AUCinf (exposure) by efavirenz ([1]; PZQ + efavirenz vs PZQ alone): 4 fold
AUCinf, Geo Mean [1, 7]: 1213.15 ng·h/mL
AUCt0‐tlast, Geo Mean [1, 7]: 1140.41 ng·h/mL
C max, Geo Mean [1, 7]: 491.78 ng/mL
Clearance/F, Geo Mean [1, 7]: 1960.10 L/h
Elimination rate constant, Geo Mean [1, 7]: 0.26 h⁻¹
Half‐Life, Geo Mean [1, 7]: 2.66 h
T max, Geo Mean [1, 7]: 1.88 h
V d/F, Geo Mean [1, 7]: 7507.98 L
change in the T max when co‐administered with efavirenz ([1]; result in words): no change
AUCt0‐tlast, Geo Mean [5, 8]: 950.73 ng·h/mL
C max, Geo Mean [5, 8]: 354.34 ng/mL
Elimination rate constant, Geo Mean [5, 8]: 0.26 h⁻¹
Half‐Life, Geo Mean [5, 8]: 2.71 h
T max, Geo Mean [5, 8]: 1.53 h
V d/F, Geo Mean [5, 8]: 8772.21 L
AUCinf, Geo Mean [5, 9]: 1057.66 ng·h/mL
Clearance/F, Geo Mean [5, 9]: 2241.23 L/h
AUCinf, Difference observed ([5]; PZQ + ritonavir vs PZQ alone): 17.62%
AUCinf, Treatment/reference GMR ([5]; PZQ + ritonavir vs PZQ alone): 104.41%
AUCt0‐tlast, Difference observed ([5]; PZQ + ritonavir vs PZQ alone): 22.8%
AUCt0‐tlast, Treatment/reference GMR ([5]; PZQ + ritonavir vs PZQ alone): 107.06%
C max, Difference observed ([5]; PZQ + ritonavir vs PZQ alone): 13.70%
C max, Treatment/reference GMR ([5]; PZQ + ritonavir vs PZQ alone): 114.88%
Clearance/F, Difference observed ([5]; PZQ + ritonavir vs PZQ alone): 4.36%
Elimination rate constant, Difference observed ([5]; PZQ + ritonavir vs PZQ alone): 26.08%
Half‐Life, Difference observed ([5]; PZQ + ritonavir vs PZQ alone): −28.64%
T max, Difference observed ([5]; PZQ + ritonavir vs PZQ alone): −15.46%
V d/F, Difference observed ([5]; PZQ + ritonavir vs PZQ alone): −15.74%
AUCt0‐tlast, Geo Mean [5, 10]: 888.02 ng·h/mL
C max, Geo Mean [5, 10]: 308.44 ng/mL
Elimination rate constant, Geo Mean [5, 10]: 0.19 h⁻¹
Half‐Life, Geo Mean [5, 10]: 3.57 h
T max, Geo Mean [5, 10]: 1.69 h
V d/F, Geo Mean [5, 10]: 12034.61 L
AUCinf, Geo Mean [5, 11]: 1012.96 ng·h/mL
Clearance/F, Geo Mean [5, 11]: 2340.12 L/h
SMILES: O=C(C1CCCCC1)N1CC(=O)N2CCc3ccccc3[C@@H]2C1 [R‐Praziquantel]
effect of ritonavir on pharmacokinetics ([5]; PZQ + ritonavir vs PZQ alone, listed as R‐PZQ): no significant effect; also recorded: did not have a significant inhibitory effect

AUCinf, Geo Mean [1, 6]: 871.84 ng·h/mL
AUCt0‐tlast, Geo Mean [1, 6]: 826.17 ng·h/mL
C max, Geo Mean [1, 6]: 329.98 ng/mL
Clearance/F, Geo Mean [1, 6]: 2727.44 L/h
Elimination rate constant, Geo Mean [1, 6]: 0.35 h⁻¹
Half‐Life, Geo Mean [1, 6]: 2.00 h
T max, Geo Mean [1, 6]: 1.81 h
V d/F, Geo Mean [1, 6]: 7887.36 L
AUCinf, Difference observed ([1]; PZQ + efavirenz vs PZQ alone): −75.26%
AUCt0‐tlast, Difference observed ([1]; PZQ + efavirenz vs PZQ alone): −75.16%
AUCt0‐tlast, Treatment/reference GMR ([1]; PZQ + efavirenz vs PZQ alone): 15.26%
C max, Difference observed ([1]; PZQ + efavirenz vs PZQ alone): −76.85%
Clearance/F, Difference observed ([1]; PZQ + efavirenz vs PZQ alone): 950.27%
Elimination rate constant, Difference observed ([1]; PZQ + efavirenz vs PZQ alone): 11.76%
Half‐Life, Difference observed ([1]; PZQ + efavirenz vs PZQ alone): −15.83%
T max, Difference observed ([1]; PZQ + efavirenz vs PZQ alone): −25.48%
V d/F, Difference observed ([1]; PZQ + efavirenz vs PZQ alone): 757.72%
AUCt0‐tlast, Geo Mean [1, 7]: 5413.80 ng·h/mL
C max, Geo Mean [1, 7]: 1991.32 ng/mL
Clearance/F, Geo Mean [1, 7]: 419.40 L/h
Elimination rate constant, Geo Mean [1, 7]: 0.31 h⁻¹
Half‐Life, Geo Mean [1, 7]: 2.27 h
T max, Geo Mean [1, 7]: 2.42 h
V d/F, Geo Mean [1, 7]: 1373.82 L
AUCinf, Geo Mean ([1]; PZQ alone (reference), single oral 40 mg/kg racemic PZQ, efavirenz arm, 40 mg/kg): 5669.77 ng·h/mL
AUCinf, Geo Mean [5, 8]: 7291.05 ng·h/mL
AUCt0‐tlast, Geo Mean [5, 8]: 7083.71 ng·h/mL
Clearance/F, Geo Mean [5, 8]: 325.12 L/h
Elimination rate constant, Geo Mean [5, 8]: 0.38 h⁻¹
Half‐Life, Geo Mean [5, 8]: 1.81 h
T max, Geo Mean [5, 8]: 1.60 h
V d/F, Geo Mean [5, 8]: 847.06 L
C max, Geo Mean [5, 9]: 2336.96 ng/mL
AUCinf, Difference observed ([5]; PZQ + ritonavir vs PZQ alone): 69.84%
AUCinf, Treatment/reference GMR ([5]; PZQ + ritonavir vs PZQ alone): 175.49%
AUCt0‐tlast, Difference observed ([5]; PZQ + ritonavir vs PZQ alone): 71.88%
AUCt0‐tlast, Treatment/reference GMR ([5]; PZQ + ritonavir vs PZQ alone): 178.30%
C max, Difference observed ([5]; PZQ + ritonavir vs PZQ alone): 88.41%
Clearance/F, Difference observed ([5]; PZQ + ritonavir vs PZQ alone): −44.37%
Elimination rate constant, Difference observed ([5]; PZQ + ritonavir vs PZQ alone): 34.38%
Half‐Life, Difference observed ([5]; PZQ + ritonavir vs PZQ alone): −19.25%
T max, Difference observed ([5]; PZQ + ritonavir vs PZQ alone): −24.58%
V d/F, Difference observed ([5]; PZQ + ritonavir vs PZQ alone): −55.79%
effect of ritonavir on pharmacokinetics ([5]; PZQ + ritonavir vs PZQ alone): significant effect
AUCinf, Geo Mean [5, 10]: 4154.79 ng·h/mL
AUCt0‐tlast, Geo Mean [5, 10]: 3972.89 ng·h/mL
Clearance/F, Geo Mean [5, 10]: 570.54 L/h
Elimination rate constant, Geo Mean [5, 10]: 0.31 h⁻¹
Half‐Life, Geo Mean [5, 10]: 2.25 h
T max, Geo Mean [5, 10]: 2.20 h
V d/F, Geo Mean [5, 10]: 1847.59 L
C max, Geo Mean [5, 11]: 1174.93 ng/mL
SMILES: O=C(C1CCCCC1)N1CC(=O)N2CCc3ccccc3[C@H]2C1 [S‐Praziquantel]
